Data: ChEMBL document CHEMBL5058577, “EUbOPEN Chemogenomics Library 2 (Multiplex)” (2022)

System: HEK-293T
Test: Multiplex assay against HEK293T
Assay type: toxicity, cell-based
Settings: human
How it was run: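 Cells stained live at seeding with Hoechst33342, BioTracker Green Microtubule Cytoskeleton Dye, MitoTracker Red and Annexin V Alexa Fluor 680 were imaged on a CQ1 microscope at 37°C and 5% CO2 after compound addition. Their classification by CellPathfinder machine-learning gating ran from Hoechst high-intensity objects versus normal cells, to healthy, pyknosed or fragmented nuclei among normal cells, to mitotic or apoptotic among pyknosed cells. Tubulin, mitochondrial-mass and membrane-permeability phenotypes are per cents of healthy-nucleus cells.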

[1] = 12 h, 1 µM, compound concentration 1 uM, replicate 1
[2] = 12 h, 1 µM, compound concentration 1 uM, replicate 2
[3] = 12 h, 10 µM, compound concentration 10 uM, replicate 1
[4] = 12 h, 10 µM, compound concentration 10 uM, replicate 2
[5] = 24 h, 1 µM, compound concentration 1 uM, replicate 1
[6] = 24 h, 1 µM, compound concentration 1 uM, replicate 2
[7] = 24 h, 10 µM, compound concentration 10 uM, replicate 1
[8] = 24 h, 10 µM, compound concentration 10 uM, replicate 2
[9] = 48 h, 1 µM, compound concentration 1 uM, replicate 1
[10] = 48 h, 1 µM, compound concentration 1 uM, replicate 2
[11] = 48 h, 10 µM, compound concentration 10 uM, replicate 1
[12] = 48 h, 10 µM, compound concentration 10 uM, replicate 2

For `COc1ccccc1N1CCN(C[C@@H](C(=O)NC(C)(C)C)c2ccccc2)CC1.Cl.Cl`, the “Population Apoptotic (%)” value [1] was 24%, the “Population Fragmented Nuclei (%)” value [1] was 7% and the “Population Healthy Nuclei (%)” value [1] was 77%. For the same compound, the “Population Hoechst High Intensity Objects (%)” value [1] was 7%, the “Population Membrane Permeable-Phenotype (%)” value [1] was 0% and the “Population Mitochondria Different-Phenotype (%)” value [1] was 48%. For the same compound, the “Population Mitotic Cells (%)” value [1] was 75%, the “Population Normal (%)” value [1] was 92% and the “Population Pyknosed Nuclei (%)” value [1] was 14%. The “Population Tubulin-Different-Phenotype (%)” value [1] was 47%, the “Total Cell Count” value [1] was 434 and the “Population Apoptotic (%)” value [2] was 42%. For the same compound, the “Population Fragmented Nuclei (%)” value [2] was 4%, the “Population Healthy Nuclei (%)” value [2] was 76% and the “Population Hoechst High Intensity Objects (%)” value [2] was 6%. For the same compound, the “Population Mitochondria Different-Phenotype (%)” value [2] was 77%, the “Population Mitotic Cells (%)” value [2] was 57% and the “Population Normal (%)” value [2] was 93%. For the same compound, the “Population Pyknosed Nuclei (%)” value [2] was 19%, the “Population Tubulin-Different-Phenotype (%)” value [2] was 35% and the “Total Cell Count” value [2] was 300. For the same compound, the “Population Apoptotic (%)” value [3] was 62%, the “Population Fragmented Nuclei (%)” value [3] was 7% and the “Population Healthy Nuclei (%)” value [3] was 69%. The “Population Hoechst High Intensity Objects (%)” value [3] was 7%, the “Population Membrane Permeable-Phenotype (%)” value [3] was 0% and the “Population Mitochondria Different-Phenotype (%)” value [3] was 88%. For the same compound, the “Population Mitotic Cells (%)” value [3] was 37%, the “Population Normal (%)” value [3] was 92% and the “Population Pyknosed Nuclei (%)” value [3] was 23%. For the same compound, the “Population Tubulin-Different-Phenotype (%)” value [3] was 74%, the “Total Cell Count” value [3] was 333 and the “Population Apoptotic (%)” value [4] was 58%. For the same compound, the “Population Fragmented Nuclei (%)” value [4] was 5%, the “Population Hoechst High Intensity Objects (%)” value [4] was 16% and the “Population Mitochondria Different-Phenotype (%)” value [4] was 79%. The “Population Mitotic Cells (%)” value [4] was 41%, the “Population Normal (%)” value [4] was 83% and the “Population Pyknosed Nuclei (%)” value [4] was 25%. The “Population Tubulin-Different-Phenotype (%)” value [4] was 59%, the “Total Cell Count” value [4] was 231 and the “Population Apoptotic (%)” value [5] was 19%. For the same compound, the “Population Fragmented Nuclei (%)” value [5] was 8%, the “Population Healthy Nuclei (%)” value [5] was 81% and the “Population Hoechst High Intensity Objects (%)” value [5] was 4%. The “Population Membrane Permeable-Phenotype (%)” value [5] was 0%, the “Population Mitochondria Different-Phenotype (%)” value [5] was 31% and the “Population Mitotic Cells (%)” value [5] was 80%. For the same compound, the “Population Normal (%)” value [5] was 95%, the “Population Pyknosed Nuclei (%)” value [5] was 9% and the “Population Tubulin-Different-Phenotype (%)” value [5] was 29%. For the same compound, the “Total Cell Count” value [5] was 563, the “Population Apoptotic (%)” value [6] was 34% and the “Population Fragmented Nuclei (%)” value [6] was 11%. For the same compound, the “Population Healthy Nuclei (%)” value [6] was 76%, the “Population Hoechst High Intensity Objects (%)” value [6] was 6% and the “Population Mitochondria Different-Phenotype (%)” value [6] was 54%. For the same compound, the “Population Mitotic Cells (%)” value [6] was 65%, the “Population Normal (%)” value [6] was 93% and the “Population Pyknosed Nuclei (%)” value [6] was 11%. The “Population Tubulin-Different-Phenotype (%)” value [6] was 28%, the “Total Cell Count” value [6] was 387 and the “Population Apoptotic (%)” value [7] was 45%. The “Population Fragmented Nuclei (%)” value [7] was 8%, the “Population Healthy Nuclei (%)” value [7] was 68% and the “Population Hoechst High Intensity Objects (%)” value [7] was 7%. For the same compound, the “Population Membrane Permeable-Phenotype (%)” value [7] was 0%, the “Population Mitochondria Different-Phenotype (%)” value [7] was 77% and the “Population Mitotic Cells (%)” value [7] was 54%. The “Population Normal (%)” value [7] was 92%, the “Population Pyknosed Nuclei (%)” value [7] was 23% and the “Population Tubulin-Different-Phenotype (%)” value [7] was 61%. The “Total Cell Count” value [7] was 377, the “Population Apoptotic (%)” value [8] was 66% and the “Population Healthy Nuclei (%)” value [8] was 76%. For the same compound, the “Population Hoechst High Intensity Objects (%)” value [8] was 14%, the “Population Mitochondria Different-Phenotype (%)” value [8] was 73% and the “Population Mitotic Cells (%)” value [8] was 33%. For the same compound, the “Population Normal (%)” value [8] was 85%, the “Population Pyknosed Nuclei (%)” value [8] was 15% and the “Population Tubulin-Different-Phenotype (%)” value [8] was 48%. For the same compound, the “Total Cell Count” value [8] was 251, the “Population Apoptotic (%)” value [9] was 22% and the “Population Fragmented Nuclei (%)” value [9] was 13%. For the same compound, the “Population Healthy Nuclei (%)” value [9] was 78%, the “Population Hoechst High Intensity Objects (%)” value [9] was 2% and the “Population Membrane Permeable-Phenotype (%)” value [9] was 1%. The “Population Mitochondria Different-Phenotype (%)” value [9] was 19%, the “Population Mitotic Cells (%)” value [9] was 77% and the “Population Normal (%)” value [9] was 97%. The “Population Pyknosed Nuclei (%)” value [9] was 8%, the “Population Tubulin-Different-Phenotype (%)” value [9] was 18% and the “Total Cell Count” value [9] was 908. For the same compound, the “Population Apoptotic (%)” value [10] was 38%, the “Population Fragmented Nuclei (%)” value [10] was 10% and the “Population Healthy Nuclei (%)” value [10] was 80%. The “Population Hoechst High Intensity Objects (%)” value [10] was 6%, the “Population Membrane Permeable-Phenotype (%)” value [10] was 0% and the “Population Mitochondria Different-Phenotype (%)” value [10] was 37%. The “Population Mitotic Cells (%)” value [10] was 61%, the “Population Normal (%)” value [10] was 93% and the “Population Pyknosed Nuclei (%)” value [10] was 9%. The “Population Tubulin-Different-Phenotype (%)” value [10] was 20%, the “Total Cell Count” value [10] was 480 and the “Population Apoptotic (%)” value [11] was 50%. For the same compound, the “Population Fragmented Nuclei (%)” value [11] was 14%, the “Population Healthy Nuclei (%)” value [11] was 72% and the “Population Hoechst High Intensity Objects (%)” value [11] was 6%. For the same compound, the “Population Membrane Permeable-Phenotype (%)” value [11] was 0%, the “Population Mitochondria Different-Phenotype (%)” value [11] was 59% and the “Population Mitotic Cells (%)” value [11] was 49%. The “Population Normal (%)” value [11] was 93%, the “Population Pyknosed Nuclei (%)” value [11] was 13% and the “Population Tubulin-Different-Phenotype (%)” value [11] was 44%. For the same compound, the “Total Cell Count” value [11] was 467, the “Population Apoptotic (%)” value [12] was 62% and the “Population Fragmented Nuclei (%)” value [12] was 10%. For the same compound, the “Population Healthy Nuclei (%)” value [12] was 76%, the “Population Hoechst High Intensity Objects (%)” value [12] was 5% and the “Population Mitochondria Different-Phenotype (%)” value [12] was 58%. The “Population Mitotic Cells (%)” value [12] was 37%, the “Population Normal (%)” value [12] was 94% and the “Population Tubulin-Different-Phenotype (%)” value [12] was 36%. The “Total Cell Count” value [12] was 375.
